Assay outcomes (PubChem)
AHR activator = AHR activators, primary screen, cell-based, luminescence, luciferase reporter, human; Aryl hydrocarbon receptor (Homo sapiens), P35869; AHR-responsive luciferase reporter cells; activation, % at 5 µM; 320,000 tested, 2.5% active; in the data active = activation above about 47%;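 note: 0% = vehicle wells and 100% = reference agonist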
STAT3 act-1 = IL-6 driven STAT3 reporter potentiators, primary screen, U3A cells, luciferase, luminescence, MLSCN library. activation (% of control), % at 5.6 µM. AID 871, 2007. IL-6 STAT3-luciferase reporter; 100% = signal with IL-6 EC80 alone. 190,000 tested, 0.91% active;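 active = activation above the screen-wide mean of compound activation plus 3 SD, cut at about 130% in these data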;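 note: 0% = background luminescence of wells with medium and substrate only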
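Test system: STAT3-luciferase reporter U3A cells; Detection: reporter luminescence signal; Times: 1 h compound pre-exposure, 6 h IL-6 stimulation, 37 °C; Benchmarks: IL-6-only high control; Also added: IL-6 stimulus at 33 ng/mL final.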
GAA850 FXN act = FXN promoter activators, primary screen, cell-based, luciferase luminescence, HEK293 lucGAA850; 360,000 tested, 0.56% active; AID 540364, 2011; HEK293 lucGAA850 FXN promoter luciferase reporter, 24 h; percent of 10 µM SAHA response; activation, % at 6 µM;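 active = activation above the average of all compounds screened plus 3 SD, cutoff fixed separately per campaign, cut at about 7.5% in these data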;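 note: 0% = DMSO wells and 100% = 10 µM SAHA wells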
ABCB6 inh MLPCN = ABCB6 transporter inhibitors, primary screen, K562-ABCB6 cells, flow cytometry, MLPCN library; ATP-binding cassette sub-family B member 6 (Homo sapiens), Q9NP58; K562-ABCB6 porphyrin accumulation, 1 h; active compounds read low; fluorescence ratio to DMSO, % at 10 µM; 360,000 tested, 0.19% active;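 active = fluorescence ratio to DMSO below 75%, the collection mean minus 3 SD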;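 note: signal is porphyrin accumulated inside mitochondria; 100% equals median channel fluorescence of DMSO control wells; lower ratio means ABCB6 inhibition with less porphyrin fluorescence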
Target sequence (Q9NP58 whole entry, looked up): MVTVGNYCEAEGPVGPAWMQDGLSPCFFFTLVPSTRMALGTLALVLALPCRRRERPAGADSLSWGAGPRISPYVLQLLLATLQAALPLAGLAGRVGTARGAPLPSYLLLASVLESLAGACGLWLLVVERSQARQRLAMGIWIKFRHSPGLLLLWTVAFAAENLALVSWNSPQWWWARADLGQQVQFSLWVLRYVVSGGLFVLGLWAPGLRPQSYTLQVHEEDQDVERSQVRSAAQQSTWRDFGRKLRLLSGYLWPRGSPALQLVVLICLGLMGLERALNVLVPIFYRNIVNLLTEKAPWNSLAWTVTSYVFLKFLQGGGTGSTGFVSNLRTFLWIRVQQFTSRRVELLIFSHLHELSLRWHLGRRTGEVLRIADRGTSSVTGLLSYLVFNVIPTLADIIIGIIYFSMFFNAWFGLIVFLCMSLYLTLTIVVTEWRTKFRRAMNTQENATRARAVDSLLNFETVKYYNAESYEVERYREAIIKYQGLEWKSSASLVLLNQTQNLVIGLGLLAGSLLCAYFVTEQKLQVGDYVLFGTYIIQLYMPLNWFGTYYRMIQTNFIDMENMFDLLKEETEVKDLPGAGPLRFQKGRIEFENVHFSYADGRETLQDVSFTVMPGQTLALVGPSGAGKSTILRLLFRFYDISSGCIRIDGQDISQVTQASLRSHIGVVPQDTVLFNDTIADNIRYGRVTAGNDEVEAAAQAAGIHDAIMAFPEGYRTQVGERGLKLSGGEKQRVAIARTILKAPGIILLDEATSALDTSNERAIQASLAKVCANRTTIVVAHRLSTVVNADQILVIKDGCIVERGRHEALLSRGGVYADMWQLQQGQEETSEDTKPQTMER
STAT3 act-2 = STAT3 reporter potentiators, retest of hits, confirmation, U3A cells, luciferase, luminescence; 1,200 tested, 64% active; potentiation (% of control), % at 5.7 µM; AID 1267, 2008; IL-6 potentiation; U3A cells lack STAT1; 100 means same as IL-6 alone; shares compounds with STAT3 act-1;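 active = percent activation of the STAT3 luciferase reporter above a set limit taken from the earlier primary screen, cut at about 130% in these data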;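 note: 0% = background signal of medium plus substrate and 100% = median of IL-6 with DMSO wells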
NFkB act 2 = NF-kB reporter activators in human cells, counter-screen for STAT3 activator project; AID 1309, 2008; 1,200 tested, 11% active; shares compounds with STAT3 act-1; NF-kappaB reporter activation; activation (% of control), % at 5.7 µM; in the data active = activation above about 120%;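 note: reporter induced by TNF-alpha stimulation; 100% = median of stimulated DMSO wells and 0% = no signal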
STAT1 act STAT3c = STAT1 reporter activators, IFN-gamma induced, counter-screen for STAT3 activator project, cell-based, NIH 3T3, luciferase luminescence. shares compounds with STAT3 act-1. NIH 3T3 STAT1-luciferase reporter. activation (% of control), % at 5.7 µM. 1,200 tested, 13% active;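 active = activation above the solvent-only control well mean plus 3 SD, set per screening run, cut at about 120% in these data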;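 note: 100% = IFN-gamma with DMSO median signal so 100% means no change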
* hit, by the source's call; . = no result shown. This is a sample that favours compounds with a hit; in the whole collection about 3.3% have one here.

SMILES	AHR activator	STAT3 act-1	GAA850 FXN act	ABCB6 inh MLPCN	STAT3 act-2	NFkB act 2	STAT1 act STAT3c
CNC(=O)C[C@@H]1C(=O)N(C2CCCCC2)CC1(C)C	.	.	0.8	101.0	.	.	.
Cc1ccc(/C=C2\Oc3cc(OCC(=O)NN)ccc3C2=O)o1	.	.	-1.0	100.0	.	.	.
CCN(CC)P(=O)(Nc1ccc(C)cc1Br)c1ccc(N(C)C)cc1NC(=O)c1ccco1 (stereo not drawn)	48.6*	149.7*	-2.5	100.0	144.2*	103.2	110.8
O=C(CN1C2=NCCCN2c2ccccc21)c1cccs1	3.3	96.9	-0.4	96.0	.	.	.
O=Cc1cc(N=Nc2ccccc2Cl)ccc1O	2.5	72.5	0.2	93.0	.	.	.
c1ccc(CCc2nc3ccccc3[nH]2)cc1	-1.1	98.1	2.8	96.0	.	.	.
O=c1cc(-c2ccccc2)nc2n1Cc1ccccc1-2	110.6*	154.6*	6.2	90.0	133.4*	114.1	118.5
CC(C)c1ccc(C2C3=C(COC3=O)Nc3cc4c(cc32)OCO4)cc1 (stereo not drawn)	3.5	151.4*	0.6	96.0	107.9	137.8*	116.5
COc1cccc(/C=N/Nc2snc(SC)c2C#N)c1O	38.6	67.9	-2.4	96.0	.	.	.
COC(=O)CCN(c1ccccc1)S(=O)(=O)c1ccc(OC)cc1	1.8	104.0	3.0	98.0	.	.	.
C(=C\c1ccccc1)/CN1CCN(C(c2ccccc2)c2nnnn2-c2ccc3c(c2)OCCO3)CC1 (stereo not drawn)	.	.	.	99.0	.	.	.
CCN(CC)c1ccc(C(=O)N/N=C(\C)c2ccc(OC)c(OC)c2)cc1	13.3	111.5	3.1	103.0	.	.	.
Fc1cccc(Cl)c1/C=N/Nc1ccccn1	41.9	138.0*	6.4	97.0	143.9*	113.3	126.7*
O=Cc1ccc2noc(-c3ccc(F)cc3)c2c1	8.8	100.4	3.1	108.0	.	.	.
CCOc1ccc(NC(=O)CN(C)CC(=O)Nc2cc(Cl)ccc2C#N)cc1OCC	54.8*	154.0*	0.7	90.0	132.4	98.7	91.7
Oc1ccc2ccccc2c1/C=N/Nc1nnc(-c2ncc[nH]2)c2ccccc12	24.5	84.0	-5.5	94.0	.	.	.
COc1ccc(C2=Nn3c(nnc3-c3ccccc3OC)SC2)cc1OC	35.0	149.9*	7.0	103.0	126.7	128.4*	94.3
COc1ccc(/C=N\NC(=O)c2ccc([N+](=O)[O-])c(C)c2)cc1COc1ccccc1C(N)=O	9.2	.	-1.3	93.0	.	.	.
COc1cc(/C=C/C(=O)OCC(=O)N2CC(C)OC(C)C2)ccc1OCC#N (stereo not drawn)	.	.	1.6	93.0	.	.	.
Cc1cc(-c2ccc(Br)s2)nc(-n2cccc2)n1	.	136.1*	-1.1	109.0	130.4	99.1	86.5
c1ccc(-c2cc3ccccc3nc2N2CCCC2)cc1	10.2	136.4*	2.9	80.0	95.3	102.9	97.5
O=C(O)C(Cc1ccccc1)N1C(=O)c2cccc3cccc(c23)C1=O (stereo not drawn)	11.5	143.5*	2.7	96.0	142.6*	104.9	92.8
Cc1cccc(/C=N/NC(=O)C(C)Nc2cccc3ccccc23)n1 (stereo not drawn)	11.2	164.4*	2.6	108.0	138.9*	93.7	97.0
Nc1nc(NCc2ccco2)nn1-c1ccccc1	0.8	147.2*	-1.8	101.0	98.7	104.8	106.0
Cc1ccc2nc3c(nc2c1)-c1ccccc1C3=O	36.9	174.4*	-0.7	98.0	159.0*	116.2	129.4*
SMILES	AHR activator	STAT3 act-1	GAA850 FXN act	ABCB6 inh MLPCN	STAT3 act-2	NFkB act 2	STAT1 act STAT3c
CC(C)C1NC(=S)N(Cc2ccccc2)C1=O (stereo not drawn)	0.8	142.0*	1.1	92.0	98.0	105.3	99.4
Cc1cccc(CS(=O)(=O)Cc2ccc(C(=O)NC3CCCCC3)o2)c1	1.6	.	0.5	102.0	.	.	.
Cc1cc(C)n2nc(Nc3ccccc3)cc2n1	35.6	157.3*	2.6	88.0	167.8*	112.5	105.4
CCCCn1c(N)c(N(CCC(C)C)C(=O)COC(=O)c2ccccc2)c(=O)[nH]c1=O	11.9	143.2*	-0.7	102.0	147.9*	96.0	89.2
Cc1ccc(CNC(=O)Cc2csc(Nc3nc(=S)[nH]c4ccccc34)n2)cc1	26.5	141.2*	.	.	133.3*	104.4	97.2
O=[N+]([O-])c1cc(Cl)ccc1Oc1ccc(-c2nnco2)cc1	4.4	96.6	2.1	98.0	.	.	.
Cc1nc(N)sc1C(=O)N/N=C/c1ccc([N+](=O)[O-])cc1	28.7	.	0.6	98.0	.	.	.
Cc1ccc2[nH]c(C(=O)O)c(NC(=O)CN3CCN(c4cccc(C)c4C)CC3)c2c1	16.7	146.9*	-1.9	100.0	131.5	99.3	103.2
CC1CC1C(=O)OCC(=O)Nc1cccc([N+](=O)[O-])c1 (stereo not drawn)	2.1	93.7	-1.1	97.0	.	.	.
CC(=O)ONC(=Nc1ccccc1)c1nonc1N	0.8	.	0.9	100.0	.	.	.
COc1ccc(C2=NN(C(=O)c3cccs3)C(c3ccc(OC)cc3)C2)cc1 (stereo not drawn)	-1.7	91.6	-2.0	97.0	.	.	.
CCn1c(CNc2ccc(Cl)cc2)nnc1SCc1ccccc1	1.2	91.0	-1.2	91.0	.	.	.
O=C(N/N=C/c1c[nH]c2ccccc12)c1[nH]c2ccc(Br)cc2c1-c1ccccc1	.	150.1*	-0.9	101.0	115.0	157.0*	106.6
COC(=O)c1ccccc1NC1=C/C(=N\S(=O)(=O)c2cccs2)c2ccccc2C1=O	87.7*	137.5*	-7.4	99.0	108.4	112.6	110.2
Cc1cc(NC(=O)C(C)SCC(=O)N(C)CC(=O)Nc2ccc(F)cc2)no1 (stereo not drawn)	0.1	.	0.4	101.0	.	.	.
NS(=O)(=O)c1cc(Br)c2c(c1)S(=O)(=O)NCN2	.	.	-1.1	97.0	.	.	.
Cc1cc(C(F)(F)F)nc(NNc2nc(C)cc(C(F)(F)F)n2)n1	.	.	1.0	100.0	.	.	.
Oc1ccccc1/C=C/c1noc(-c2ccccc2O)n1	66.1*	142.4*	3.5	97.0	168.9*	100.5	101.8
Cc1cccc(C2c3[nH]c4ccccc4c3CCN2Cc2ccc(C)s2)n1 (stereo not drawn)	13.4	142.2*	2.2	103.0	124.0	99.0	91.0
